Screening data from PubChem BioAssay.
Compounds with a hit are over-represented: about 3.9% of the library has one in this group of screens.
STAT3 activator = IL-6 driven STAT3 reporter potentiators, primary screen, U3A cells, luciferase, luminescence, MLSCN library. IL-6 STAT3-luciferase reporter; 100% = signal with IL-6 EC80 alone. 190,000 compounds, 0.91% hits. activation (% of control), % at 5.6 µM. AID 871, 2007;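 active means activation above the screen-wide mean of compound activation plus 3 SD, cut at about 130% in these data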;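 further: 0% = background luminescence of wells with medium and substrate only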
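Assay system – human STAT1-deficient U3A cells with stable STAT3-luciferase reporter · Also added – IL-6 (33 ng/mL) · Schedule – compound 1 h, then IL-6 6 h at 37 °C · Technique – reporter luminescence signal · Evaluation – % activation versus median of IL-6-stimulated wells · Benchmarks – IL-6-only wells as 100% reference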
APP 5'UTR act = activators of APP 5'UTR luciferase reporter, primary screen, SH-SY5Y cells | 190,000 compounds, 1% hits | activation, % at 2 µM | SH-SY5Y APP 5'UTR luciferase reporter, luminescence; zero percent = DMSO vehicle wells | AID 1276, 2008;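 active means activation above a set limit, based on mean plus 3 SD of controls, cut at about 140% in these data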
Pf gamet viab = late stage P. falciparum gametocyte viability inhibitors, primary screen, ATP luminescence, HTS. inhibition, % at 10.9 µM. AID 743093, 2013. 150,000 compounds, 0.065% hits. P. falciparum stage V gametocytes, 24 h;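 active means inhibition above the mean plus 3 SD of compounds within the control limits, set per campaign, cut at about 38% in these data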;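 further: 0% = DMSO wells and 100% = medium only without gametocytes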
STAT1 blocker = STAT1 signaling inhibitors, primary screen, cell-based, HTS, luciferase reporter | NIH 3T3 STAT1-luciferase reporter, IFN-gamma, luminescence | inhibition, % at 5.5 µM | 200,000 compounds, 0.35% hits;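 active means inhibition above a set limit, the mean inhibition across all tested compounds plus 3 SD, cut at about 34% in these data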;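 further: 0% = IFN-gamma with DMSO and 100% = IFN-gamma with 300 µM nifuroxazide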
NF-kB neuron act = activators of NF-kB expression in neurons, primary screen, cell-based, HTS. fold change at 12.5 µM. human neuronal cells, NF-kB reporter expression; hits give high values. AID 1239, 2008. 190,000 compounds, 1.6% hits; in the data active means fold change above about 3.3
STAT1 act = STAT1 signaling activators, primary screen, cell-based, HTS, luciferase reporter. NIH 3T3 STAT1-luciferase reporter, IFN-gamma, luminescence; 100% = IFN-gamma alone, no compound. activation (% of control), % at 5.5 µM. 200,000 compounds, 2.6% hits;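 active means activation above the screen-wide mean activation plus 3 SD, cut at about 130% in these data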;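 further: raw ratio to IFN-gamma control signal so 100% means no change and 0% no light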
The depositor's hits bear a star; . = no result given.

SMILES	STAT3 activator	APP 5'UTR act	Pf gamet viab	STAT1 blocker	NF-kB neuron act	STAT1 act
CCOc1ccc(-c2ccc(SCC(=O)Nc3nnc(C)s3)nn2)cc1	89	183*	18	-4	2.6	103
Oc1ccccc1-c1cc(-c2ccc(F)cc2)n[nH]1	.	.	-5	.	.	.
CC(=O)NCC1COc2ccccc2O1 (stereo not given)	.	.	17	.	.	.
CCOC(=O)c1sc2nc(CC(=O)OC)nc(NCc3ccco3)c2c1C	91	-5	.	2	0.88	98
C=CCNC(=O)COC(=O)c1ccc(Sc2nncn2C)c([N+](=O)[O-])c1	103	-10	13	-2	1.1	102
Cc1cc(SCC(=O)OC/C(O)=C(\C#N)c2nc3ccccc3[nH]2)c(C)cc1Br	96	23	27	-3	2.2	100
Cc1ccc(-c2nnc(Sc3nc4ccccc4o3)c3ccccc23)cc1	101	38	.	1	4.9*	99
